Source: PubChem BioAssay (several laboratories)
The list is not random: actives were taken first. Their share in the collection is about 4.7%.
VIM-2 inhibitor: blocks Pseudomonas aeruginosa VIM-2 metallo-beta-lactamase; purified VIM-2, nitrocefin hydrolysis, epi-absorbance fluorescence; inhibition, % at 5.6 µM; actives 0.89% (n = 290,000); AID 1527;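 active means inhibition above the mean of all tested compounds plus 3 SD, cutoff set per screening run, cut at about 7.5% in these data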;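 further: red hydrolysis product quenches plate fluorescence so inhibitors raise well fluorescence; 0% = enzyme with DMSO and 100% = DMSO without enzyme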
Jurkat NFkB inh: inhibitors of the PMA/ionomycin-induced NF-kB reporter in Jurkat cells; actives 0.53% (n = 330,000); inhibition, % at 4 µM; PMA/ionomycin-induced NF-kB luciferase reporter, luminescence; in the data active means inhibition above about 50%
Mdm2 MdmX PPI: disrupts the human Mdm2-MdmX interaction; O15151+Q00987; SaOS-2 split-luciferase Mdm2/MdmX complementation, luminescence; inhibition, % at 8 µM; actives 3% (n = 330,000); AID 485346;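 active means inhibition of at least 50% at 8 µM in the primary screen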
Target sequence (O15151 whole entry, looked up): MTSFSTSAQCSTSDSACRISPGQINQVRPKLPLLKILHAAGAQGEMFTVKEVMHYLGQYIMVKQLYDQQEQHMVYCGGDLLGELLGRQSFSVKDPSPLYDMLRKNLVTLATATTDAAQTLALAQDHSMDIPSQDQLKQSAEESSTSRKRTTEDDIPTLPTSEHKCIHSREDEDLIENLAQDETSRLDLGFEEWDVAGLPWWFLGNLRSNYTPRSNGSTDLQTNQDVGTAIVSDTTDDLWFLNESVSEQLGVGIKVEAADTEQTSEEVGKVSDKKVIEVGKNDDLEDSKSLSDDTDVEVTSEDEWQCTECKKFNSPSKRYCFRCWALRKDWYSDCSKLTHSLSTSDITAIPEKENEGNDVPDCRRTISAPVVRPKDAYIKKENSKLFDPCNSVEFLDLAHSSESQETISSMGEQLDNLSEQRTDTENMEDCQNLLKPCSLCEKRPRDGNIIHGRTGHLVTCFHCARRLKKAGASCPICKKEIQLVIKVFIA
Target sequence (Q00987 whole entry, looked up): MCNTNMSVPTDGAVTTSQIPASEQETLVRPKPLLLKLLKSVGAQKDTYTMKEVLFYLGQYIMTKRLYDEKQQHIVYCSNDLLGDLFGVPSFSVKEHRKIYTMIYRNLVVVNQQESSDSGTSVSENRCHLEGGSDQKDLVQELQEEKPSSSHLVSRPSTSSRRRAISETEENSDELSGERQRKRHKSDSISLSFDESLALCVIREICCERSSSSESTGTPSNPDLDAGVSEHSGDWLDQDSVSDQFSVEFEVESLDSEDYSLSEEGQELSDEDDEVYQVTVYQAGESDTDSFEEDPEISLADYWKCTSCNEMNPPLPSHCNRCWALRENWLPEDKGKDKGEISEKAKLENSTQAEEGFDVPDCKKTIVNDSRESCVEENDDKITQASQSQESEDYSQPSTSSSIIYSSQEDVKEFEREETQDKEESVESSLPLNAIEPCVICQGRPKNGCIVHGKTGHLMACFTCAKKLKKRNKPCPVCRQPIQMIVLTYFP
aSyn 5UTR inh: MLPCN primary screen, SNCA 5' untranslated region | actives 0.82% (n = 300,000) | AID 1813 | alpha-synuclein 5'UTR reporter, inhibitor activity | inhibition, % (tested at 7.5 µM); in the data active means inhibition above about 60%;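 further: H4 neuroglioblastoma cells stably carrying SNCA 5'UTR luciferase fusion; 0% = DMSO wells and 100% = positive control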
697 NFkB inh: inhibitors of the PMA/ionomycin-induced NF-kB reporter in 697 B cells. inhibition, % at 4 µM. 697 B-cell NF-kB luciferase reporter, 16 h. actives 0.33% (n = 330,000). AID 435022; in the data active means inhibition above about 35%
IMP-1 inh: blocks Pseudomonas aeruginosa IMP-1 metallo-beta-lactamase; inhibition, % at 5.6 µM; purified IMP-1, nitrocefin hydrolysis, epi-absorbance fluorescence; actives 0.45% (n = 290,000); AID 1556;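 active means inhibition above the mean plus 3 SD of all compounds in the same screening run, cut at about 4.5% in these data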;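 further: 0% = IMP-1 with DMSO and 100% = DMSO wells lacking enzyme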
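System – purified recombinant IMP-1 beta-lactamase · Input – IMP-1 dispensed at 0.2 nM · Timing – 15 min preincubation plus 25 min reaction at 25 °C · Signal – Epi-absorbance fluorescence, 480 nm excitation, 530 nm emission · Measure – percent IMP-1 inhibition derived from blank-referenced optical density · Controls – Enzyme-plus-DMSO low control, enzyme-free DMSO high control · Replication – singlicate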
Mdm2-MdmX conf: human Mdm2/MdmX binding inhibition, confirmed. inhibition, % at 8 µM. luminescent assay. actives 55% (n = 10,000). shares compounds with Mdm2 MdmX PPI; in the data active means inhibition above about 40%
Full FLuc ctr: full-length luciferase inhibition in Mdm2/MdmX counter-screen; shares compounds with Mdm2 MdmX PPI; SaOS-2 full-length luciferase counterscreen, luminescence; inhibition, % at 8 µM; actives 77% (n = 6,200); AID 504607;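 active means mean inhibition at 8 µM reaching about 37%, which flags the compound as non-specific, limit read from the data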;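 further: p53-null SaOS-2 cells with luciferase driven by a doxycycline-inducible promoter; compound on cells about two nights before reading with doxycycline added after day one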
Starred values were filed as active, the others as inactive; / = no result shown.

SMILES | VIM-2 inhibitor | Jurkat NFkB inh | Mdm2 MdmX PPI | aSyn 5UTR inh | 697 NFkB inh | IMP-1 inh | Mdm2-MdmX conf | Full FLuc ctr
O=C(CCl)N(Cc1cc(=O)[nH]c2ccccc12)c1ccccc1 | -4 | 1 | 100* | 24 | -70 | -2 | 100* | 53*
COc1ccc(C2CC(c3ccc(Cl)cc3)=NN2c2ccc(S(N)(=O)=O)cc2)cc1 (configuration not stated) | / | / | 87* | / | 34 | / | 15 | /
N#C/C(=C\c1cn(CCOc2ccccc2F)c2ccccc12)C(=O)NCc1cccs1 | -3 | -2 | 54* | 34 | 5 | -1 | 21 | /
O=Cc1cn(CC(=O)N2CCCCC2)c2ccccc12 | -2 | 11 | -6 | -12 | -3 | 0 | / | /
Cc1ccc2nc(/C(C#N)=C\c3ccc(Oc4ccc(C(F)(F)F)cc4[N+](=O)[O-])cc3)[nH]c2c1 | -1 | 4 | 61* | -39 | -11 | 1 | 44* | 75*
CN1CCN(C(=O)CC2C(=O)NCCN2Cc2ccc(-c3ccccc3)cc2)CC1 (configuration not stated) | -2 | 13 | 3 | 2 | 8 | -2 | / | /
COC(=O)c1c(NC(=S)NN2CCOCC2)sc2c1CCCC2 | -3 | -9 | -4 | 10 | -16 | -3 | / | /
COc1cccc(NC(=O)CN(C)C(=O)c2ccccc2-c2nc3ccccc3s2)c1 | / | -6 | -21 | -8 | 1 | / | / | /
Cc1ccc(NC(=O)c2ccc3c(c2)C(=O)N(c2cc(C)ccc2C)C3=O)nc1 | -3 | -8 | 43 | -40 | -2 | 0 | / | /
CNC(=O)c1c(NC(=O)c2cccc(N3C(=O)CCC3=O)c2)sc2c1CCC2 | 4 | 5 | 36 | 3 | 4 | 1 | / | /
O=C(O)/C=C/C(=O)c1ccc2c(c1)CCc1ccccc1-2 | / | 3 | 67* | -111 | -54 | / | 26 | /
Cn1c(NC(=O)c2cc(Br)ccc2Cl)cc(=O)n(C)c1=O | 2 | 7 | -5 | 23 | 6 | 0 | / | /
CCN(CC)C(=O)[C@H]1CC(CC(=O)NC/C=C(\C)CCC=C(C)C)C(=O)N2CCc3c([nH]c4ccc(OC)cc34)[C@]12C (some centres not stated) | / | / | 87* | / | 14 | / | 45* | 59*
COc1ccc(CN(C(=O)CSc2nnc(-c3c[nH]c4ccccc34)o2)c2ccc(F)cc2)cc1OC | -1 | -6 | 66* | -43 | -51 | -4 | 74* | 70*
COc1cc(/C=C2\SC(=S)N(NC(=O)c3ccccc3O)C2=O)ccc1O | -4 | -17 | -13 | 0 | 0 | -8 | / | /
COC(=O)c1c(C)n(-c2ccc(OC)cc2)c2ccc(O)cc12 | -1 | 12 | 66* | 27 | 4 | -4 | 64* | 20
CC(C)Cn1c(C(C)C)nc([N+](=O)[O-])c1Sc1ccc(Cl)cn1 | -5 | 10 | 28 | -10 | -15 | -8 | / | /
CN(C)CCN(Cc1ccco1)C(=O)c1oc2ccccc2c1NC(=O)COc1ccccc1 | 2 | -6 | 38 | 8 | -7 | -3 | / | /
Cc1cccc(-n2ncc3c(N4CCCC4)ncnc32)c1 | 0 | -112 | -47 | 29 | -164 | -3 | / | /
O=c1c2ccccc2nc(COc2ccccc2)n1/N=C/c1ccc(O)cc1O | -4 | 22 | 66* | 27 | -26 | -2 | 58* | 31
Cc1n[nH]c(C)c1CCNC(=O)C1CCC(=O)N(Cc2ccccc2F)C1 (configuration not stated) | -2 | 5 | 6 | -5 | 19 | -4 | / | /
COc1ccc(-c2cc(C(F)F)n3ncc(C(=O)Nc4cc(C)on4)c3n2)cc1 | -1 | -19 | 59* | 30 | 1 | -1 | 12 | /
COc1ccc(-c2nc(NC(=O)c3ccccc3)sc2-c2ccc([N+](=O)[O-])cc2)cc1 | -2 | -12 | 64* | 8 | -3 | -2 | 10 | /
Cc1ccc(C(=O)O/N=C(\N)c2ccc(C(F)(F)F)cn2)cc1 | -3 | -12 | 57* | -38 | -13 | -2 | -16 | /
O=C1c2ccccc2C2=Nc3ccccc3SC(c3cccc(F)c3)C12 (configuration not stated) | -3 | 32 | 42 | -15 | -50 | -3 | / | /
SMILES | VIM-2 inhibitor | Jurkat NFkB inh | Mdm2 MdmX PPI | aSyn 5UTR inh | 697 NFkB inh | IMP-1 inh | Mdm2-MdmX conf | Full FLuc ctr
COc1cccc(NC(=O)COc2c(F)c(F)c(C(F)(F)F)c(F)c2F)c1 | -1 | -24 | -9 | -4 | -7 | -3 | / | /
CN(C)c1ccc(/C=N/NC(=O)C(=O)/C=C2\NC3(CCCC3)Cc3ccccc32)cc1 | 1 | -11 | 19 | 36 | -9 | -2 | / | /
CCOC(=O)c1c(NC(=O)CSc2nnnn2-c2ccccc2OCC)sc2c1CC(C)(C)NC2(C)C | / | 4 | 58* | -35 | -33 | / | 41* | 73*
Cc1ccc(C)c(CN2C(=O)c3ccccc3S(=O)c3ccc(C(=O)NCCCN4CCCC4)cc32)c1 (configuration not stated) | 2 | 4 | 51* | -16 | 2 | 1 | 16 | /
CC(O)CNc1nc2sc3c(c2c(=O)n1CCc1ccccc1)CCCCC3 (configuration not stated) | -1 | -30 | 7 | -72 | -15 | -2 | / | /
O=P(CCCCCCCCCP(=O)(c1ccccc1)c1ccccc1)(c1ccccc1)c1ccccc1 | -1 | -8 | 66* | 40 | -9 | -2 | 30 | /
Cc1ccsc1C(=O)OCC(=O)NCc1ccc(Cl)cc1 | / | -4 | 12 | / | 5 | / | / | /
Cc1cc(C)cc(OCCCCn2cncn2)c1 | -3 | 5 | 11 | 8 | 3 | -1 | / | /
Cc1ccc(Nc2cc(C)nc(NCc3ccccc3)n2)cc1 | 1 | 27 | 57* | -11 | -17 | -2 | 35 | /
O=C(CN1CCN(S(=O)(=O)c2cccc(Cl)c2)CC1)NCC1(N2CCOCC2)CCCCC1 | / | 14 | -17 | / | 1 | / | / | /
Cc1ccc(COc2cccc(/C=N/NC(=O)c3nnn(-c4nonc4N)c3C)c2)cc1 | 0 | -12 | 56* | -152 | -34 | -2 | -13 | /
Cc1ccc2[nH]c(=O)c(C3C(C#N)=C(N)Oc4c3ccc3cccnc43)cc2c1 (configuration not stated) | -1 | -15 | 57* | 75* | -15 | -1 | 42* | 44*
O=C1CS(=O)(=O)c2ccccc2N1 | 0 | 6 | 19 | 9 | 2 | -3 | / | /
Cc1nonc1NC(=O)CSc1nnc(N)s1 | -4 | 9 | 22 | -11 | 11 | -4 | / | /
COc1ccc(-c2nc3cnccn3c2Nc2ccc3c(c2)OCO3)cc1 | 0 | 9 | 53* | 39 | -23 | 0 | 6 | /
CCOC(=O)CNC(=O)Cn1cnc2c(nnn2-c2ccc(C)cc2)c1=O | -1 | -19 | -11 | 4 | 8 | -1 | / | /
